In ChEMBL document CHEMBL1123082, “Hashish: synthesis and central nervous system activity of some novel analogues of cannabidiol and oxepin derivatives of delta 9-tetrahydrocannabinol” (1985):
Calls of active or inactive are those of the source.

How the values were obtained:
Mus musculus [1] = assay: Compound was evaluated for the percent antagonism by tail-flick test in mice in mice at dose 1.0 mg/kg; format: functional
Method in brief: (§1)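 Male ICR mice (22–30 g). Vehicle or drug given iv 10 min before an iv injection of Δ9-THC (1 mg/kg) or vehicle into the opposite tail vein. Tail-flick measured 5 min after the second injection, with a 10 s cutoff. % antagonism = [1 − (%MPE drug-pretreated / %MPE vehicle-pretreated)] × 100. At least six mice per dose.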

Mus musculus [2] = assay: Compound was evaluated for the percent antagonism by tail-flick test in mice in mice at dose 2.5 mg/kg; format: functional; method in brief: as §1
Mus musculus [3] = assay: Compound was evaluated for the percent antagonism by tail-flick test in mice in mice at dose 5.0 mg/kg; format: functional; method in brief: as §1
Mus musculus [4] = assay: The difference between the preinjection and postinjection (60 min) temperatures in mice was evaluated at a dose 1.0 mg/kg; format: functional
Method in brief: (§2)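 Male ICR mice (22–30 g). Rectal temperature taken by thermistor probe inserted 25 mm just before iv vehicle or drug (0.1 mL/10 g). Mice spent 10 min in activity chambers, then temperature was taken immediately and every 10 min up to 60 min. Value is the change from pre-injection to 60 min post-injection, mean ± SEM, N = 6. Ambient temperature was 21–24 °C.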

Mus musculus [5] = assay: The difference between the preinjection and postinjection (60 min) temperatures in mice was evaluated at a dose 5.0 mg/kg; format: functional; method in brief: as §2
Mus musculus [6] = assay: The difference between the preinjection and postinjection (60 min) temperatures in mice was evaluated at a dose 2.5 mg/kg; format: functional
Mus musculus [7] = assay: Compound was evaluated for the maximum possible effect by tail-flick test in mice at dose 5.0 mg/kg; format: functional
Method in brief: (§3)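 Male ICR mice (22–30 g). Control tail-flick latency to a heat source measured in each mouse. Vehicle or drug then given iv into the tail vein and latency retested 5 min later, with a 10 s cutoff. %MPE = (test − control)/(cutoff − control) × 100. At least six mice per dose.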

Mus musculus [8] = assay: The difference between the preinjection and postinjection (60 min) temperatures in mice was evaluated at a dose 5 mg/kg; format: functional; method in brief: as §2
Mus musculus [9] = assay: The difference between the preinjection and postinjection (60 min) temperatures in mice was evaluated at a dose 7.5 mg/kg; format: functional
Mus musculus [10] = assay: Compound was evaluated for the maximum possible effect in tail-flick test in mice at dose 0.3 mg/kg; format: functional; method in brief: as §3
Mus musculus [11] = assay: Compound was evaluated for the maximum possible effect in tail-flick test in mice at dose 1 mg/kg; format: functional; method in brief: as §3
Mus musculus [12] = assay: Compound was evaluated for the maximum possible effect in tail-flick test in mice at dose 2.5 mg/kg; format: functional; method in brief: as §3
Mus musculus [13] = assay: Spontaneous activity in mice at a dose 10 mg/kg; format: functional
Method in brief: (§4)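 Male ICR mice (22–30 g), housed 24 h in the lab before testing. Vehicle or drug given iv (0.1 mL/10 g), then each mouse placed alone in a photocell activity chamber. Beam interruptions counted for 10 min and expressed as percent of vehicle-treated controls. ED50 with 95% confidence limits by Litchfield–Wilcoxon. At least six mice per dose.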

Mus musculus [14] = assay: Compound was evaluated for the percent antagonism in tail-flick test in mice at a dose 20 mg/kg; format: functional; method in brief: as §1
Mus musculus [15] = assay: The difference between the preinjection and postinjection (60 min) temperatures in mice was evaluated at a dose 30 mg/kg; format: functional; method in brief: as §2
Mus musculus [16] = assay: The difference between the preinjection and postinjection (60 min) temperatures in mice was evaluated at a dose 60 mg/kg; format: functional
Method in brief: (§5)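 Male ICR mice (22–30 g), housed 24 h before testing; rectal temperature by thermistor probe inserted 25 mm, taken just before dosing. Drug or vehicle given iv (0.1 mL/10 g); mice held 10 min in photocell chambers, then temperature read at 10-min intervals to 60 min. Value is pre- minus 60-min post-injection difference, mean ± SEM, N = 6.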

Mus musculus [17] = assay: The difference between the preinjection and postinjection (60 min) temperatures in mice was evaluated at a dose 10 mg/kg; format: functional; method in brief: as §2
Mus musculus [18] = assay: Compound was evaluated for the maximum possible effect in tail-flick test in mice at dose 20 mg/kg; format: functional; method in brief: as §3
Mus musculus [19] = assay: Compound was evaluated for the percent antagonism by tail-flick test in mice in mice at dose 20 mg/kg; format: functional; method in brief: as §1
Mus musculus [20] = assay: Compound was evaluated for the percent antagonism in tail-flick test in mice in mice at dose 10 mg/kg; format: functional; method in brief: as §1
Mus musculus [21] = assay: Compound was evaluated for the maximum possible effect by tail-flick test in mice at dose 20 mg/kg; format: functional; method in brief: as §3
Mus musculus [22] = assay: Compound was evaluated for the percent antagonism by tail-flick test in mice in mice at dose 10 mg/kg; format: functional; method in brief: as §1
Mus musculus [23] = assay: Compound was evaluated for the percent antagonism by tail-flick test in mice in mice at dose 25 mg/kg; format: functional; method in brief: as §1
Mus musculus [24] = assay: The difference between the preinjection and postinjection (60 min) temperatures in mice was evaluated at a dose 35 mg/kg; format: functional; method in brief: as §2
Mus musculus [25] = assay: The difference between the preinjection and postinjection (60 min) temperatures in mice was evaluated at a dose 25 mg/kg; format: functional; method in brief: as §2
Mus musculus [26] = assay: Compound was evaluated for the maximum possible effect by tail-flick test in mice at dose 25 mg/kg; format: functional; method in brief: as §3
Canis familiaris [27] = assay: Compound was evaluated for overt behavoiur in dogs by behavioral rating score in dog static-ataxia test at a dose 5 mg/kg; format: functional, Canis lupus familiaris
Method in brief: (§6)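 Mongrel dogs of either sex (8–12 kg) scored for spontaneous activity, gait, tail tuck, etc. before dosing. Cannabinoid or vehicle then given iv (1 mL/5 kg). Behaviour rated every 5 min on the Walton static-ataxia scale as modified. Sessions of five dogs: vehicle, 0.2 mg/kg Δ9-THC positive control, or one of three other cannabinoid treatments. Score given with number of dogs.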

Canis familiaris [28] = assay: Compound was evaluated for overt behavoiur in dogs by behavioral rating score in dog static-ataxia test at a dose 2 mg/kg; format: functional, Canis lupus familiaris; method in brief: as §6
Mus musculus [29] = assay: The difference between the preinjection and post injection temperatures in vehicle treated mice was evaluated at a dose 100 mg/kg; format: functional; method in brief: as §2
Mus musculus [30] = assay: The difference between the preinjection and post injection temperatures in vehicle treated mice was evaluated at a dose 2 mg/kg; format: functional; method in brief: as §2
Mus musculus [31] = assay: The difference between the preinjection and post injection temperatures in vehicle treated mice was evaluated at a dose 30 mg/kg; format: functional; method in brief: as §2
Mus musculus [32] = assay: Spontaneous activity in vehicle treated mice at a dose 100 mg/kg.; format: functional; method in brief: as §4
Mus musculus [33] = assay: Spontaneous activity in vehicle treated mice at a dose 30 mg/kg.; format: functional; method in brief: as §4
Mus musculus [34] = assay: Spontaneous activity in mice at a dose 10 mg/kg; Not active up to a lethal dose of 60 mg/kg; format: functional, organism-based; method in brief: as §4
Mus musculus [35] = assay: Compound was evaluated for the percent antagonism by tail-flick test in mice at dose 10 mg/kg; format: functional; method in brief: as §1
Mus musculus [36] = assay: Compound was evaluated for the percent antagonism in tail-flick test in mice at dose 40 mg/kg; format: functional; method in brief: as §1
Mus musculus [37] = assay: The difference between the preinjection and postinjection (60 min) temperatures in mice was evaluated at a dose 40 mg/kg; format: functional; method in brief: as §2
Mus musculus [38] = assay: The difference between the preinjection and postinjection (60 min) temperatures in mice was evaluated at a dose 50 mg/kg; format: functional; method in brief: as §2
Mus musculus [39] = assay: The difference between the preinjection and postinjection (60 min) temperatures in mice was evaluated at a dose 75 mg/kg; format: functional; method in brief: as §5
Mus musculus [40] = assay: The difference between the preinjection and postinjection (60 min) temperatures in mice was evaluated at a dose 100 mg/kg; format: functional; method in brief: as §2
Mus musculus [41] = assay: Compound was evaluated for the maximum possible effect in tail-flick test in mice at dose 40 mg/kg; format: functional; method in brief: as §3
Canis familiaris [42] = assay: Compound was evaluated for overt behavoiur in dogs by behavioral rating score in dog static-ataxia test at a dose 0.5 mg/kg; format: functional, Canis lupus familiaris; method in brief: as §6
Mus musculus [43] = assay: The difference between the preinjection and post injection temperatures in vehicle treated mice was evaluated at a dose 10 mg/kg; format: functional; method in brief: as §2
Mus musculus [44] = assay: The difference between the preinjection and post injection temperatures in vehicle treated mice was evaluated at a dose 1 mg/kg; format: functional; method in brief: as §2
Mus musculus [45] = assay: The difference between the preinjection and post injection temperatures in vehicle treated mice was evaluated at a dose 3 mg/kg; format: functional; method in brief: as §2
Mus musculus [46] = assay: Compound was evaluated spontaneous activity in vehicle treated mice at a dose 100 mg/kg.; format: functional; method in brief: as §4
Mus musculus [47] = assay: Compound was evaluated spontaneous activity in vehicle treated mice at a dose 10 mg/kg.; format: functional; method in brief: as §4
Mus musculus [48] = assay: Compound was evaluated spontaneous activity in vehicle treated mice at a dose 1 mg/kg.; format: functional; method in brief: as §4
Mus musculus [49] = assay: Compound was evaluated spontaneous activity in vehicle treated mice at a dose 3 mg/kg.; format: functional; method in brief: as §4
Mus musculus [50] = assay: Compound was evaluated spontaneous activity in vehicle treated mice at a dose 30 mg/kg.; format: functional; method in brief: as §4

C=C(CNCC)[C@@H]1CCC(C)=CC1c1c(O)cc(CCCCC)cc1O (stereo partly drawn)
Antagonism (Mus musculus [1]): 33% | Antagonism (Mus musculus [2]): 66% | Antagonism (Mus musculus [3]): 67% | Hypothermic effect (Mus musculus [4]): 1 | Hypothermic effect (Mus musculus [5]): 1 | Hypothermic effect (Mus musculus [6]): 1.4 | MPE (Mus musculus [7]): 7%

CCCCCc1cc(O)c2c(c1)OC(C)(C)[C@@H]1CCC(C)=C[C@@H]21 [DRONABINOL]
Hypothermic effect (Mus musculus [8]): 3.6 | Hypothermic effect (Mus musculus [9]): 3.8 | Hypothermic effect (Mus musculus [6]): 2.6 | MPE (Mus musculus [10]): 27% | MPE (Mus musculus [11]): 53% | MPE (Mus musculus [12]): 61%

C=C(CN1CCOCC1)[C@@H]1CCC(C)=CC1c1c(OC(C)=O)cc(CCCCC)cc1OC(C)=O (stereo partly drawn)
ED50 (Mus musculus [13]): 16 mg/kg | Antagonism (Mus musculus [14]): 14% | Hypothermic effect (Mus musculus [15]): 1.2 | Hypothermic effect (Mus musculus [16]): 1.3 | Hypothermic effect (Mus musculus [17]): 0.9 | MPE (Mus musculus [18]): 3%

C#CCN(C)CC(=C)[C@@H]1CCC(C)=CC1c1c(OC(C)=O)cc(CCCCC)cc1OC(C)=O (stereo partly drawn)
ED50 (Mus musculus [13]): 13 mg/kg | Antagonism (Mus musculus [19]): 63% | Antagonism (Mus musculus [20]): 25% | Hypothermic effect (Mus musculus [15]): 1 | Hypothermic effect (Mus musculus [16]): 1.5 | Hypothermic effect (Mus musculus [17]): 0.3 | MPE (Mus musculus [21]): 0%

C=C(CNC(=O)CCCN)[C@@H]1CCC(C)=CC1c1c(O)cc(CCCCC)cc1O (stereo partly drawn)
ED50 (Mus musculus [13]): 30 mg/kg | Antagonism (Mus musculus [22]): 14% | Antagonism (Mus musculus [23]): 43% | Hypothermic effect (Mus musculus [15]): 2 | Hypothermic effect (Mus musculus [24]): 2.1 | Hypothermic effect (Mus musculus [25]): 1.3 | MPE (Mus musculus [26]): 7%

C=C1COc2cc(CCCCC)cc(O)c2C2C=C(C)CC[C@@H]12 (stereo partly drawn)
Overt behavoiur (Canis familiaris [27]): 0 | Overt behavoiur (Canis familiaris [28]): 0 | Hypothermic effect (Mus musculus [29]): 0 | Hypothermic effect (Mus musculus [30]): 0.4 | Hypothermic effect (Mus musculus [31]): 0.1 | Spontaneous activity (Mus musculus [32]): 41 | Spontaneous activity (Mus musculus [33]): 0

C=C(CN(C(C)C)C(C)C)[C@@H]1CCC(C)=CC1c1c(OC(C)=O)cc(CCCCC)cc1OC(C)=O (stereo partly drawn)
ED50 (Mus musculus [34]): inactive | Antagonism (Mus musculus [35]): 0% | Antagonism (Mus musculus [19]): 58% | Hypothermic effect (Mus musculus [15]): 0.9 | Hypothermic effect (Mus musculus [17]): 1 | MPE (Mus musculus [21]): 0%

C=C(C)[C@@H]1CCC(C)=C[C@H]1c1c(O)cc(CCCCC)cc1O [CANNABIDIOL]
Antagonism (Mus musculus [36]): 0% | Hypothermic effect (Mus musculus [37]): 0.5 | Hypothermic effect (Mus musculus [38]): 0.4 | Hypothermic effect (Mus musculus [39]): 2.1 | Hypothermic effect (Mus musculus [40]): 2.5 | MPE (Mus musculus [41]): 5%

C=C1COc2cc(C(C)C(C)CCCCC)cc(O)c2C2C=C(C)CC[C@@H]12 (stereo partly drawn)
Overt behavoiur (Canis familiaris [42]): 0 | Hypothermic effect (Mus musculus [29]): 7.8 | Hypothermic effect (Mus musculus [43]): 4.9 | Hypothermic effect (Mus musculus [44]): 0.4 | Hypothermic effect (Mus musculus [31]): 5.7 | Hypothermic effect (Mus musculus [45]): 0.6 | Spontaneous activity (Mus musculus [46]): 82 | Spontaneous activity (Mus musculus [47]): 71 | Spontaneous activity (Mus musculus [48]): 10 | Spontaneous activity (Mus musculus [49]): 50 | Spontaneous activity (Mus musculus [50]): 58
